Reference: ChEMBL document CHEMBL4425098, “Thiolactomycin-Based Inhibitors of Bacterial β-Ketoacyl-ACP Synthases with in Vivo Activity” (J Med Chem, 2016)
Values after ≈ are worked out from the molar mass of the structure shown. Active and inactive are the calls of the source. The calls are words filed in the database; no cut-off is given here.

Columns and labels:
Klebsiella pneumoniae = assay: Antibacterial activity against Klebsiella pneumoniae KPC2ST258 infected in Swiss Webster mouse assessed as survival time at 100 mg/kg, sc administered 1, 12 and 24 hrs post infection measured every 12 hrs for 7 days; format: functional
Method in brief: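 K. pneumoniae KPC2ST258 was given IP as 5×10⁶ cfu in BHI broth. Drugs in saline/PEG400/ethanol (40/20/40) were injected SC at 100 mg/kg/inj at 1, 12 and 24 h post infection. Mice were checked every 12 h for 7 days, n=8–10 per group. Average survival time was compared with vehicle by one-tailed t test.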

[1] = tested on: Burkholderia pseudomallei; assay: Antibacterial activity against Burkholderia pseudomallei after 18 to 24 hrs by Alamar blue dye-based colorimetric assay; format: functional
[2] = molecular target: T1, 3-oxoacyl-[acyl-carrier-protein] synthase 2 (Staphylococcus aureus, UniProt Q5TKS0); assay: Binding affinity to Staphylococcus aureus wild type FabF expressed in Escherichia coli BL21 (DE3) PlysS cells by intrinsic tryptophan fluorescence quenching-based fluorimetric method
T1 sequence (Q5TKS0 whole entry): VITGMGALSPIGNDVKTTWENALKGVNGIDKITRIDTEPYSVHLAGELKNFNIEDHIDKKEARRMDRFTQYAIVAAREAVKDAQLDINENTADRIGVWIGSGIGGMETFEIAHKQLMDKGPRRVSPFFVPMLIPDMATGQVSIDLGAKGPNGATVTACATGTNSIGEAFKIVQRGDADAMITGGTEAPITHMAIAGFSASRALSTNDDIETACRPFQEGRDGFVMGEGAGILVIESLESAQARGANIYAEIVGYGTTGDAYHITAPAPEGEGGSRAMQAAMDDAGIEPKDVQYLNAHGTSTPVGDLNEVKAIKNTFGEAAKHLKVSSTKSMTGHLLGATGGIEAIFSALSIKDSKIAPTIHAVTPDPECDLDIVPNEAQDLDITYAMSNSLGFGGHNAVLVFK

Staphylococcus aureus [3] = assay: Antibacterial activity against methicillin-resistant Staphylococcus aureus BAA 1762 infected in Swiss Webster mouse assessed as increase in survival rate at 100 mg/kg, sc administered 1 and 25 hrs post infection measured twice a day for 5 days relative to vehicle-treated control; format: functional, organism-based
Method in brief: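 Mice made neutropenic with cyclophosphamide 4 days and 1 day before infection. MRSA BAA 1762 was given IP as 0.5 mL of 5×10⁷ cells/mL in BHI. Analogues in water/ethanol, or vancomycin in water, were dosed SC at 100 mg/kg/inj at 1 and 25 h post infection. Survival was checked every 12 h for 5 days, n=6–7 per group. Average survival time was compared with vehicle by one-tailed t test.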

Yersinia pestis = assay: Antibacterial activity against Yersinia pestis A1122 after 18 to 24 hrs by Alamar blue dye-based colorimetric assay; format: functional
Staphylococcus aureus [4] = assay: Antibacterial activity against methicillin-sensitive Staphylococcus aureus RN4220 after 18 to 24 hrs by Alamar blue dye-based colorimetric assay; format: functional
Method in brief: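 Two-fold serial dilutions from 512 down to 0.25 μg/mL in CAMHB (microbroth dilution); incubated 37 °C for 18–24 h, then Alamar Blue added for a further 4 h. Absorbance read at 570 and 600 nm; percent growth reduction plotted against concentration, MIC90 from non-linear regression; growth and MICs confirmed by optical density.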

[5] = molecular target: 3-oxoacyl-[acyl-carrier-protein] synthase 2 (Staphylococcus aureus, UniProt Q5TKS0, C165Q); assay: Binding affinity to Staphylococcus aureus FabF C165Q mutant expressed in Escherichia coli BL21 (DE3) PlysS cells by intrinsic tryptophan fluorescence quenching-based fluorimetric method
Method in brief: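 Kd by quenching of intrinsic tryptophan fluorescence (excitation 280 nm, emission 337 nm). Inhibitor stocks in DMSO or buffer were titrated into 1 μM His-tag-purified enzyme in 50 mM Tris-HCl, 150 mM NaCl, 1 mM DTT, pH 8.5. mtFabB was expressed in M. smegmatis MC²155; saFabF was expressed in E. coli BL21(DE3) pLysS.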

[6] = tested on: Mycobacterium tuberculosis; assay: Antibacterial activity against Mycobacterium tuberculosis H37Rv after 6 days by Alamar blue dye-based colorimetric assay; format: functional; conditions: 144 h
Method in brief: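 M. tuberculosis H37Rv grown to early-mid log phase in Middlebrook 7H9 with 10% OADC and 0.05% Tween 80, added to 1:2 serial compound dilutions, and grown for 6 days at 37°C. Alamar blue then added for a further 24 h. MIC taken as the concentration preventing visible growth and Alamar blue reduction in all replicates.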

Francisella tularensis = assay: Antibacterial activity against Francisella tularensis LVS after 18 to 24 hrs by Alamar blue dye-based colorimetric assay; format: functional
Staphylococcus aureus [7] = assay: Antibacterial activity against methicillin-resistant Staphylococcus aureus BAA 1762 after 18 to 24 hrs by Alamar blue dye-based colorimetric assay; format: functional
[8] = tested on: Mycobacterium tuberculosis; assay: Binding affinity to Mycobacterium tuberculosis wild type FabB expressed in Mycobacterium smegmatis MC2 155 by WaterLOGSY-based competition assay

Row | Compound | MSD (Klebsiella pneumoniae) | Activity [1] | Kd [2] | Activity (Staphylococcus aureus [3]) | MIC90 (Yersinia pestis) | MIC90 (Staphylococcus aureus [4]) | Kd [5] | MIC90 [6] | MIC90 (Francisella tularensis) | MIC90 (Staphylococcus aureus [7]) | Activity [8] | MIC [1]
1 | C=C/C(C)=C/[C@@]1(C)SC(=O)C(C(C)=O)=C1O | 4.6 days | inactive | 14.2 µM | Active | > 250 µg/mL | 64 µg/mL (≈ 269 µM) | 11.9 µM | 12.5 µg/mL (≈ 52.5 µM) | 8.8 µg/mL (≈ 36.9 µM) | 32 µg/mL (≈ 134 µM) |  | 
2 | C=C/C(C)=C/[C@@]1(C)SC(=O)C=C1OCC(=O)NCCn1cc(CNC(=O)c2ccc(NS(=O)(=O)c3ccc(F)cc3)cc2)nn1 |  |  |  |  |  | > 64 µg/mL |  | > 100 µg/mL | > 256 µg/mL | > 64 µg/mL | inactive | 
3 | C=C/C(C)=C/[C@@]1(C)SC(=O)C(C(=O)CCCCCN=[N+]=[N-])=C1O |  |  |  |  |  | 16 µg/mL (≈ 47.7 µM) |  |  |  | 16 µg/mL (≈ 47.7 µM) |  | 
4 | C=C/C(C)=C/[C@@]1(C)SC(=O)C(CCCN=[N+]=[N-])=C1O |  |  |  |  | > 250 µg/mL | > 64 µg/mL |  | 100 µg/mL (≈ 358 µM) | 23.6 µg/mL (≈ 84.5 µM) | > 100 µg/mL |  | 
5 | C=C/C(C)=C/[C@@]1(C)SC(=O)C(CCCCn2cc(CNC(=O)[C@H](O)C(C)(C)CO)nn2)=C1O |  |  |  |  | > 250 µg/mL | > 64 µg/mL |  | > 100 µg/mL | 250 µg/mL (≈ 522 µM) | > 100 µg/mL |  | 
6 | C=C/C(C)=C/[C@@]1(C)SC(=O)C(CCc2ccc(Cl)cc2)=C1O |  | inactive |  |  | > 250 µg/mL | 64 µg/mL (≈ 191 µM) |  | 100 µg/mL (≈ 299 µM) | 3.1 µg/mL (≈ 9.26 µM) | 100 µg/mL (≈ 299 µM) |  | 
7 | C=C/C(C)=C/[C@@]1(C)SC(=O)C(CCCCc2ccc(Br)cc2)=C1O |  |  | 92 µM |  | > 250 µg/mL | 32 µg/mL (≈ 78.6 µM) |  | 12.5 µg/mL (≈ 30.7 µM) | 2.2 µg/mL (≈ 5.4 µM) | 50 µg/mL (≈ 123 µM) |  | 
8 | C=C/C(C)=C/[C@@]1(C)SC(=O)C(CCCCc2ccc(Cl)cc2)=C1O |  |  |  |  | > 250 µg/mL | 64 µg/mL (≈ 176 µM) |  | 100 µg/mL (≈ 276 µM) | 1.7 µg/mL (≈ 4.68 µM) | 50 µg/mL (≈ 138 µM) |  | 
9 | C=C/C(C)=C/[C@@]1(C)SC(=O)C(CCCCc2ccc(-c3ccccc3)cc2)=C1O |  |  | 131 µM |  | > 250 µg/mL | 16 µg/mL (≈ 39.5 µM) |  | 12.5 µg/mL (≈ 30.9 µM) | 1.9 µg/mL (≈ 4.7 µM) | 25 µg/mL (≈ 61.8 µM) |  | 
10 | C=C/C(C)=C/[C@@]1(C)SC(=O)C=C1O |  | inactive |  |  | 250 µg/mL (≈ 1270 µM) | 150 µg/mL (≈ 764 µM) |  | > 100 µg/mL | 124 µg/mL (≈ 632 µM) | 100 µg/mL (≈ 509 µM) | inactive | 
11 | C=C/C(C)=C/[C@@]1(C)SC(=O)C(C(=O)CCC)=C1O |  | inactive |  |  | > 250 µg/mL | 16 µg/mL (≈ 60.1 µM) |  | 100 µg/mL (≈ 375 µM) | 1.8 µg/mL (≈ 6.76 µM) | 32 µg/mL (≈ 120 µM) |  | 
12 | C=C/C(C)=C/[C@@]1(C)SC(=O)C(C(=O)CCCCCc2ccc(-c3ccccc3)cc2)=C1O |  | inactive | 35.2 µM | Active | > 250 µg/mL | 0.5 µg/mL (≈ 1.12 µM) | 33 µM | 50 µg/mL (≈ 112 µM) | 0.21 µg/mL (≈ 0.47 µM) | 1 µg/mL (≈ 2.24 µM) |  | 
13 | C=C/C(C)=C/[C@@]1(C)SC(=O)C(CCc2ccc(C)cc2)=C1O |  |  |  |  | > 250 µg/mL | > 64 µg/mL |  |  | 3.4 µg/mL (≈ 10.8 µM) | > 100 µg/mL |  | 
14 | C=C/C(C)=C/[C@@]1(C)SC(=O)C(C(=O)c2ccccc2C(=O)O)=C1O |  | inactive |  |  | > 250 µg/mL | 32 µg/mL (≈ 92.9 µM) |  | 50 µg/mL (≈ 145 µM) | 15.9 µg/mL (≈ 46.2 µM) | 32 µg/mL (≈ 92.9 µM) |  | 
15 | C=C/C(C)=C/[C@@]1(C)SC(=O)C=C1OCC(=O)NCCn1cc(CNC(=O)[C@H](O)C(C)(C)CO)nn1 |  |  |  |  |  | > 64 µg/mL |  | 100 µg/mL (≈ 197 µM) | 159 µg/mL (≈ 313 µM) | > 64 µg/mL | inactive | 
16 | C=C/C(C)=C/[C@@]1(C)SC(=O)C(CCCCn2cc(CNC(=O)c3ccc(NS(=O)(=O)c4ccc(F)cc4)cc3)nn2)=C1O |  |  |  |  | > 250 µg/mL | > 64 µg/mL |  | 100 µg/mL (≈ 160 µM) | 250 µg/mL (≈ 400 µM) | > 100 µg/mL |  | 
17 | C=C/C(C)=C/[C@@]1(C)SC(=O)C=C1OCC(=O)NCCN=[N+]=[N-] |  |  |  |  |  | > 64 µg/mL |  | > 100 µg/mL | 39 µg/mL (≈ 121 µM) | > 64 µg/mL | inactive | 
18 | C=C/C(C)=C/[C@@]1(C)SC(=O)C(CCCCN=[N+]=[N-])=C1O |  |  | 107 µM |  | > 250 µg/mL | > 64 µg/mL |  | 100 µg/mL (≈ 341 µM) | 15.3 µg/mL (≈ 52.1 µM) | > 100 µg/mL |  | 
19 | C=C/C(C)=C/[C@@]1(C)SC(=O)C(CC)=C1O |  |  |  |  | 145 µg/mL (≈ 646 µM) | 150 µg/mL (≈ 669 µM) |  | 2.5 µg/mL (≈ 11.1 µM) | 6.9 µg/mL (≈ 30.8 µM) | 125 µg/mL (≈ 557 µM) |  | 32 µg/mL (≈ 143 µM)
20 | C=C/C(C)=C/[C@@]1(C)SC(=O)C(CCC)=C1O |  | inactive |  |  | > 250 µg/mL | > 200 µg/mL |  | 25 µg/mL (≈ 105 µM) | 25.8 µg/mL (≈ 108 µM) | > 200 µg/mL |  | 
21 | C=C/C(C)=C/[C@@]1(C)SC(=O)C(C(=O)OC)=C1O |  | inactive |  |  | > 250 µg/mL | > 64 µg/mL |  | 100 µg/mL (≈ 393 µM) | 58.2 µg/mL (≈ 229 µM) | > 64 µg/mL |  | 
22 | C=C/C(C)=C/[C@@]1(C)SC(=O)C(C(=O)CCCCCCCCCCCCCCC)=C1O |  | inactive | > 200 µM |  | > 250 µg/mL | 0.5 µg/mL (≈ 1.15 µM) |  | 100 µg/mL (≈ 230 µM) | 3.9 µg/mL (≈ 8.97 µM) | 1 µg/mL (≈ 2.3 µM) |  | 
23 | C=C/C(C)=C/[C@@]1(C)SC(=O)C(CCCCc2ccc(F)cc2)=C1O |  | inactive |  |  | > 250 µg/mL | > 64 µg/mL |  | > 100 µg/mL | 3.1 µg/mL (≈ 8.95 µM) | 75 µg/mL (≈ 216 µM) |  | 
